In publication PMC11520665 (Critical Care, 2024):

Experiment: Safety: treatment-emergent adverse events
Format: in vivo, patients (adults)
Details: safety population
Summary of the method: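 Post-hoc pooled data from two randomised, double-blind, double-dummy trials. The safety population was adults in the ICU at randomisation who received ≥1 dose. Dosing was IV test compound weekly (400 mg Day 1, 200 mg Day 8, optional later 200 mg) or IV comparator echinocandin daily (70 mg Day 1, then 50 mg/day). TEAEs ran from dosing to follow-up, coded MedDRA 23.0, graded mild/moderate/severe, and summarised descriptively.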

[1] = ICU at randomisation, n=46 rezafungin, n=67 caspofungin
[2] = ICU at randomisation, number of events per severity

Q: Which results are given for Caspofungin?
A: TEAE: Abdominal abscess, patients [1]: 4 (6.0) n (%); TEAE: Abdominal pain, patients [1]: 4 (6.0) n (%); TEAE: Acidosis, patients [1]: 4 (6.0) n (%); TEAE: Acute kidney injury, patients [1]: 4 (6.0) n (%); TEAE: Anaemia, patients [1]: 7 (10.4) n (%); TEAE: Atrial fibrillation, patients [1]: 3 (4.5) n (%); TEAE: Bradycardia, patients [1]: 5 (7.5) n (%); TEAE: Constipation, patients [1]: 4 (6.0) n (%); TEAE: Decubitus ulcer, patients [1]: 5 (7.5) n (%); TEAE: Deep vein thrombosis, patients [1]: 4 (6.0) n (%); TEAE: Diarrhoea, patients [1]: 7 (10.4) n (%); TEAE: Dyspnoea, patients [1]: 4 (6.0) n (%); TEAE: Fluid overload, patients [1]: 2 (3.0) n (%); TEAE: Hyperkalaemia, patients [1]: 5 (7.5) n (%); TEAE: Hypertension, patients [1]: 3 (4.5) n (%); TEAE: Hypokalaemia, patients [1]: 10 (14.9) n (%); TEAE: Hypotension, patients [1]: 6 (9.0) n (%); TEAE: Insomnia, patients [1]: 2 (3.0) n (%); TEAE: Multiple organ dysfunction syndrome, patients [1]: 3 (4.5) n (%); TEAE: Nausea, patients [1]: 4 (6.0) n (%); TEAE: Peripheral oedema, patients [1]: 2 (3.0) n (%); TEAE: Pleural effusion, patients [1]: 4 (6.0) n (%); TEAE: Pneumonia, patients [1]: 2 (3.0) n (%); TEAE: Pneumothorax, patients [1]: 4 (6.0) n (%); TEAE: Pyrexia, patients [1]: 6 (9.0) n (%); TEAE: Respiratory failure, patients [1]: 4 (6.0) n (%); TEAE: Sepsis, patients [1]: 3 (4.5) n (%); TEAE: Septic shock, patients [1]: 7 (10.4) n (%); TEAE: Vomiting, patients [1]: 3 (4.5) n (%); ≥ 1 TEAE [1]: 54 (80.6) n (%); ≥ 1 TEAE leading to study/drug discontinuation [1]: 20 (29.9) n (%); ≥ 1 serious TEAE [1]: 38 (56.7) n (%); ≥ 1 study drug-related TEAE [1]: 11 (16.4) n (%); ≥ 1 study drug-related TEAE leading to study/drug discontinuation [1]: 2 (3.0) n (%); ≥ 1 study drug-related serious TEAE [1]: 4 (6.0) n (%); TEAE: Abdominal abscess, event severity (n): mild/moderate/severe [2]: 0/0/4; TEAE: Abdominal pain, event severity (n): mild/moderate/severe [2]: 3/0/1; TEAE: Acidosis, event severity (n): mild/moderate/severe [2]: 2/2/0; TEAE: Acute kidney injury, event severity (n): mild/moderate/severe [2]: 1/1/2; TEAE: Anaemia, event severity (n): mild/moderate/severe [2]: 3/4/0; TEAE: Atrial fibrillation, event severity (n): mild/moderate/severe [2]: 1/2/0; TEAE: Bradycardia, event severity (n): mild/moderate/severe [2]: 2/3/0; TEAE: Constipation, event severity (n): mild/moderate/severe [2]: 3/1/0; TEAE: Decubitus ulcer, event severity (n): mild/moderate/severe [2]: 2/2/1; TEAE: Deep vein thrombosis, event severity (n): mild/moderate/severe [2]: 1/3/0; TEAE: Diarrhoea, event severity (n): mild/moderate/severe [2]: 4/3/0; TEAE: Dyspnoea, event severity (n): mild/moderate/severe [2]: 1/2/1; TEAE: Fluid overload, event severity (n): mild/moderate/severe [2]: 1/1/0; TEAE: Hyperkalaemia, event severity (n): mild/moderate/severe [2]: 2/2/1; TEAE: Hypertension, event severity (n): mild/moderate/severe [2]: 2/0/1; TEAE: Hypokalaemia, event severity (n): mild/moderate/severe [2]: 8/2/0; TEAE: Hypotension, event severity (n): mild/moderate/severe [2]: 3/3/1; TEAE: Insomnia, event severity (n): mild/moderate/severe [2]: 1/1/0; TEAE: Multiple organ dysfunction syndrome, event severity (n): mild/moderate/severe [2]: 0/0/3; TEAE: Nausea, event severity (n): mild/moderate/severe [2]: 1/3/0; TEAE: Peripheral oedema, event severity (n): mild/moderate/severe [2]: 1/1/0; TEAE: Pleural effusion, event severity (n): mild/moderate/severe [2]: 1/3/0; TEAE: Pneumonia, event severity (n): mild/moderate/severe [2]: 1/1/0; TEAE: Pneumothorax, event severity (n): mild/moderate/severe [2]: 1/3/0; TEAE: Pyrexia, event severity (n): mild/moderate/severe [2]: 5/1/0; TEAE: Respiratory failure, event severity (n): mild/moderate/severe [2]: 0/0/4; TEAE: Sepsis, event severity (n): mild/moderate/severe [2]: 0/0/3; TEAE: Septic shock, event severity (n): mild/moderate/severe [2]: 0/0/7; TEAE: Vomiting, event severity (n): mild/moderate/severe [2]: 2/1/0; Study drug-related serious TEAEs, events (each event n = 1): ventricular tachycardia, rectal haemorrhage, hypertransaminasaemia, and anaphylactic shock; Study drug-related TEAEs that led to study discontinuation, events (two patients): ventricular tachycardia and anaphylactic shock
